SMILES strings stand for the structures. The source made the active and inactive calls. The calls are words filed in the database; no cut-off is given here.

A short description of data set [1]: Cytotoxicity against african green monkey COS7 cells at 1 uM after 5 hrs by trypan blue exclusion test. Format: cell-based. To be noted: chlorocebus aethiops, cos-7, 5 h. The essentials: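 COS-7 cells were cultured on poly-L-lysine coverslips and exposed to compound at 1 µM final for 5 h at 37 °C. Intact or treated cells were soaked in PBS with 0.3% trypan blue. Viability was judged by dye exclusion under bright-field and phase-contrast microscopy.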

Data set [2] deals with COS-7. Briefly: Inhibition of V-ATPase activity in african green monkey COS7 cells assessed as increase in luminal pH of lysosomes at 1 uM after 5 hrs by fluorescent microscopy. Format: cell-based. To be noted: Chlorocebus aethiops. The essentials:
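COS-7 cells grown in DMEM with 10% FCS at 37 °C in 5% CO2 on poly-L-lysine coverslips overnight. Compound added at 1 µM final for 5 h at 37 °C. Cells then loaded 1 min with LysoSensor Green DND-189 (1 µM final) and washed with HBSS. Lysosomal fluorescence imaged by microscopy with a cooled CCD camera. Duplicate experiments.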

A short description of data set [3]: Inhibition of proton transport activity of V-ATPase in pig adrenal chromaffin granule membrane by fluorescent quenching measurement. Also on record: species or system Sus scrofa. A digest of the protocol:
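Porcine adrenal chromaffin granule membranes (50 µg protein) in 0.3 M sucrose, 40 mM KCl, 5 mM tricine, pH 8.0, with ACMA and valinomycin, preincubated 10 min at 37 °C. Compound added in DMSO (0.1% final), 3 min at 37 °C. MgATP added for 2 min, then FCCP. ACMA fluorescence quenching read. Activity taken as % of DMSO control, in triplicate with SD. IC50 derived graphically from log-concentration plots.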

Data set [4] is described as follows: Cytotoxicity against human NCI60 cells. It is filed as functional.
The nature of data set [5]: Cytotoxicity against human melanoma cells. Format: functional. To be noted: Melanoma cell.
Data set [6] is described as follows: Inhibition of V-ATPase activity in bovine […] chromaffin granule membrane. On the set-up: species or system Bos taurus.

Regarding `CC/C=C\C=C/C(=O)N/C=C\C[C@H]1C[C@@H](O)[C@@H](C)C/C=C/Cc2cccc(O)c2C(=O)O1` [SALICYLIHALAMIDE B], the Activity result in data set [1] is on record as “Non-toxic”. The result in data set [2] was Active. The same compound showed a concentration for half-maximal inhibition (IC50) in data set [3] of 30 nM.

As to `CC/C=C\C=C/C(=O)N/C=C/C[C@H]1C[C@@H](O)[C@@H](C)C/C=C/Cc2ccc(F)c(O)c2C(=O)O1` [4-19F-SALICYLIHALAMIDE A], in data set [2], the outcome was Active. This compound also came in with an IC50 in data set [3] of 2 nM.

Regarding `CC/C=C\C=C/C(=O)N/C=C\C[C@H]1C[C@@H](O)[C@@H](C)C/C=C/Cc2ccc(F)c(O)c2C(=O)O1` [4-19F-SALICYLIHALAMIDE B], the outcome in data set [2] was Active. Inhibition in data set [3] was half-maximal at 10 nM (IC50).

As to `CC/C=C\C=C/C(=O)N/C=C/C[C@H]1C[C@@H](O)[C@@H](C)C/C=C/Cc2cccc(O)c2C(=O)O1` [SALICYLIHALAMIDE A], the Activity entry in data set [1] is on record as “Non-toxic”. For the same compound, in data set [2], the result was Active. Besides, the figures for the GI50 in data set [4] and in data set [5] were 15 nM and 7 nM, respectively. Besides, the IC50 was 1 nM in data set [6] and less than 1 nM in data set [3].

Usually IC50 stands for the point on the concentration scale where inhibition reaches its midpoint. In general, GI50 refers to the concentration that inhibits growth by half.

The values are drawn from ChEMBL document CHEMBL1143310, “Design, synthesis, and biological evaluation of fluorinated analogues of salicylihalamide” (J Med Chem, 2009).
